# Test results: PubChem BioAssay
# Activity calls are given as the source filed them.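 How the source made its calls, unless noted: active means viability at or under a set limit in both replicates, limit being median viability minus 3 SD (cut at about 48% in these data, passing the limit was not always enough); inconclusive means at or under the limit in just one replicate; inactive means at or above the limit in both replicates.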
# What was measured:
# [1] = reduced viability of SK-BR-3 breast cancer cells – cell-based, 24 h, human, pilot screen (AID 572;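 active means viability at or below 10% of carrier control in both of two separate runs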;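 further: compound exposure lasted between 18 and 24 h rather than exactly 24 h; 100% = carrier-treated control wells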); settings: SK-BR-3 viability, CellTiter-Glo luminescence, at 10 µM, stronger effect = lower value
# [2] = HUVEC growth inhibition – cell-based, human, primary screen (AID 575;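 active means viability at or below 30% in both replicate assays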;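 further: 100% = median of untreated cell wells with 0.1% DMSO on each plate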); settings: HUVEC proliferation, CellTiter-Glo luminescence, 72 h; at 10 µM; stronger effect = lower value
# Method in brief: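 System – primary HUVEC, no more than 12 passages · Medium – Low-serum (2% FBS) EBM, supplemented · Times – 72 h exposure, 37 °C, 5% CO2, 30 min RT equilibration · Measured by – luminescent ATP assay · Read-out – % viability relative to median vehicle-well signal on each plate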
# [3] = H69AR cell proliferation blockers – human, duplicate replicates, primary screen (AID 580); settings: H69AR lung tumor cells viability, ATP luminescence, 72 h; at 10 µM; stronger effect = lower value;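 further: 100% = mean luminescence of untreated wells and 0% = no signal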
# [4] = MRP1 drug-resistance reversers in H69AR cells – cell-based, doxorubicin co-treatment, pilot screen (AID 601;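 active means viability loss from added drug above about 55%, and viability with drug at most 40%, in both replicates, limit read from the data, passing the limit was not always enough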); settings: CellTiter-Glo, 72 h, at 10 µM; for differential viability (reversal): stronger effect = higher value
# [5] = yeast transport mutant growth inhibition pilot in 384-well plates, post-Golgi transport modulator project (AID 636; in the data active means inhibition above about 31%); settings: absorbance 615 nm, about 18 h, stronger effect = higher value
# [6] = growth suppression of yeast trafficking mutant, preliminary HTS, modulators of trafficking downstream of Golgi apparatus project, 1536-format plate, OD 615 nm (AID 637; in the data active means inhibition above about 30%); settings: yeast transport mutant growth, absorbance 615 nm, 18 h; stronger effect = higher value
# [7] = H69AR cells + 2 uM doxorubicin, measured here: viability with 2 uM doxorubicin, stronger effect = lower value
# [8] = H69AR cells, compound alone cytotoxicity
SMILES,viability [1],viability [2],viability [3],differential viability (reversal) ([4]; H69AR cells + 2 uM doxorubicin),"viability [4, 7] [%]","viability [4, 8] [%]",inhibition [5],inhibition [6]
CC(=O)Nc1ccccc1O,111% (inactive),102% (inactive),96.1% (inactive),0.37% (inactive),95.7,96.1,-0.13% (inactive),4.5% (inactive)
COc1cc2cc(C(c3nnnn3C3CCCC3)N(C)C3CCCCC3)c(=O)[nH]c2cc1OC (configuration not stated),81% (inactive),85.2% (inactive),81.9% (inactive),-4.31% (inactive),86.2,81.9,-1.3% (inactive),-2.13% (inactive)
CN(CCNC(=O)c1ccc(N2CCCC2=O)cc1)CCc1ccccc1,72% (inactive),99% (inactive),101% (inactive),8.74% (inactive),92.6,101,-7.95% (inactive),4.36% (inactive)
Cc1ccc2c(C(=O)CN3CCSCC3)c(C)[nH]c2c1,120% (inactive),91.8% (inactive),74.2% (inactive),-0.745% (inactive),75,74.2,-3.07% (inactive),-3.82% (inactive)
CC(C)(C)NC(=O)CN(C(=O)C1CSC(=O)C1)c1ccc2c(c1)OCCO2 (configuration not stated),92% (inactive),112% (inactive),91.5% (inactive),-1.13% (inactive),92.6,91.5,0.95% (inactive),-4.55% (inactive)
CCCCOc1ccc(N(CC(=O)NC2CCCC2)C(=O)CCC(=O)Nc2ccccn2)cc1,101% (inactive),71.7% (inactive),69.4% (inactive),5% (inactive),64.4,69.4,-1.3% (inactive),2.95% (inactive)
CCc1nnc(NC(=O)CSc2nc(-c3ccc(OC)cc3)ns2)s1,110% (inactive),101% (inactive),93.1% (inactive),-0.64% (inactive),93.7,93.1,-5.07% (inactive),0.91% (inactive)
c1coc(CN2CN=C(Nc3nc4ccccc4s3)NC2)c1,91% (inactive),115% (inactive),96.4% (inactive),-0.14% (inactive),96.5,96.4,-2.3% (inactive),-4.18% (inactive)
COc1ccc(-n2ncc3c(NCc4cccs4)ncnc32)cc1,120% (inactive),90.5% (inactive),73.3% (inactive),17.6% (inactive),55.8,73.3,-6.71% (inactive),-1.64% (inactive)
CCOC(=O)c1cc(CC)sc1NC(=O)COC,104% (inactive),89.4% (inactive),88.8% (inactive),2.66% (inactive),86.2,88.8,-7.07% (inactive),0.18% (inactive)
O=C(CCCSc1nc2ccccc2s1)NC1=NCCS1,86% (inactive),102% (inactive),93.7% (inactive),-4.02% (inactive),97.8,93.7,-7.53% (inactive),1.82% (inactive)
CCOC(=O)N1CCC(NC(=O)C2CCC(Cn3c(=O)[nH]c4ccccc4c3=O)CC2)CC1 (configuration not stated),134% (inactive),64.8% (inactive),16.8% (active),-7.75% (inactive),24.6,16.8,-5.71% (inactive),0.66% (inactive)
S=C(c1ccc(N2CCOCC2)cc1)N1CCCCC1,103% (inactive),105% (inactive),93.5% (inactive),4.23% (inactive),89.2,93.5,-5.48% (inactive),-8.87% (inactive)
O=C(O)c1cc2cc(F)ccc2[nH]1,110% (inactive),78.4% (inactive),94.5% (inactive),-17.1% (inactive),112,94.5,-1.82% (inactive),-4.67% (inactive)
O=C1C(CCS(=O)c2ccccc2)C(=O)N(c2ccccc2)N1c1ccccc1 (configuration not stated),112% (inactive),84.5% (inactive),96.6% (inactive),7.85% (inactive),88.7,96.6,0.65% (inactive),10.7% (inactive)
Cc1cc(C)nc(N(C#N)CC(=O)N2CCC(C(N)=O)CC2)n1,104% (inactive),85.9% (inactive),98.6% (inactive),4.1% (inactive),94.5,98.6,-7.95% (inactive),1.45% (inactive)
CCc1ccc(Nc2cc(=O)n(C3CCCCC3)c(=O)[nH]2)cc1,136% (inactive),44% (inactive),18.3% (active),-32.1% (inactive),50.4,18.3,-3.65% (inactive),-13% (inactive)
COc1ccc(Cn2nnnc2CN2CCOCC2)cc1,100% (inactive),97.4% (inactive),96.7% (inactive),-5.83% (inactive),102,96.7,-6.85% (inactive),-0.81% (inactive)
O=C(CN1CCN(c2nc(-c3ccc(F)cc3)cs2)CC1)NCc1ccc2c(c1)OCO2,175% (inactive),69% (inactive),91.2% (inactive),15.9% (inactive),75.2,91.2,-6.49% (inactive),13.5% (inactive)
O=C(NCCCN1CCCC1=O)c1ccc2c(=O)n(Cc3ccco3)c(=S)[nH]c2c1,97% (inactive),105% (inactive),99.6% (inactive),7.89% (inactive),91.7,99.6,1.95% (inactive),10.5% (inactive)
CCCCc1c(O)nc(N2CCN(Cc3ccccc3)CC2)[nH]c1=O,93% (inactive),98.8% (inactive),96.1% (inactive),-1.67% (inactive),97.8,96.1,-7.16% (inactive),-1.82% (inactive)
COc1cc(NC(=O)c2cccs2)cc(OC)c1,72% (inactive),95.4% (inactive),97.7% (inactive),13.6% (inactive),84,97.7,-2.97% (inactive),-8.18% (inactive)
COC(=O)C1=C(N)Oc2cc(C)n(Cc3ccncc3)c(=O)c2C1c1cccnc1 (configuration not stated),113% (inactive),86% (inactive),88.4% (inactive),3.73% (inactive),84.6,88.4,-7.4% (inactive),0.97% (inactive)
CCN(CC)CCOC(=O)C1(c2ccc(OC)c(OC)c2)CCCC1,89% (inactive),99.6% (inactive),82.7% (inactive),2.25% (inactive),80.5,82.7,-5.14% (inactive),1.45% (inactive)
